# High-throughput results from PubChem BioAssay.
# OPRM1-OPRD1 ag: OPRM1-OPRD1 heterodimerization agonism | P35372+P41143 | cells, luminescence | activation, % at 9.3 µM | 340,000 compounds, 0.3% hits; in the data active = activation above about 18%;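 also: 0% = vehicle-treated cells and 100% = reference agonist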
# Target sequence (P35372 whole entry, looked up): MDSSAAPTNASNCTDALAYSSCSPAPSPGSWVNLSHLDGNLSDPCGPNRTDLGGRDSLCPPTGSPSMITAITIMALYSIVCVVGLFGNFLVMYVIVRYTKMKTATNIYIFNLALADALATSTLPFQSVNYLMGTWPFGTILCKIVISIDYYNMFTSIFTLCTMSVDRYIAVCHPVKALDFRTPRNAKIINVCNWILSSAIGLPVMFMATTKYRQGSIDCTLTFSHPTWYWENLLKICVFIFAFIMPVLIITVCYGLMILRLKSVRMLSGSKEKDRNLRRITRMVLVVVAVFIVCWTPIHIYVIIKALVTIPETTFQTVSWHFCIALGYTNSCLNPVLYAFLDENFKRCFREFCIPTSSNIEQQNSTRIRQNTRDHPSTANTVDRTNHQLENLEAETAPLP
# Target sequence (P41143 whole entry, looked up): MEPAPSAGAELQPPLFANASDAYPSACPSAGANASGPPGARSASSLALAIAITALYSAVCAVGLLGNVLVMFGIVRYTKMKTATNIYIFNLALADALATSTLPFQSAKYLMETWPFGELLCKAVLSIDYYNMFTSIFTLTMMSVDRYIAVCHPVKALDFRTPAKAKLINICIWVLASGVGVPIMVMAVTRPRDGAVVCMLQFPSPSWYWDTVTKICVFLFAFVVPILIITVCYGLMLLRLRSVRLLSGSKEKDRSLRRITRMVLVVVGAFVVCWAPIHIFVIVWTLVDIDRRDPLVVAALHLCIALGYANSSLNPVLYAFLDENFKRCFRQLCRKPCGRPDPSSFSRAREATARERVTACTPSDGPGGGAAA
# HTR5A ag: counter-screen for OPRM1-OPRD1 agonists: human HTR5A agonism. P47898. HTR5A agonist assay, luminescence, cell-based. activation, % at 9.3 µM. 340,000 compounds, 0.61% hits; in the data active = activation mostly above about 9.5%, no sharp cut-off; inactive = mostly below about 7.6%;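 also: 0% = cells with vehicle only and 100% = reference agonist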
# MC4R barr agon: human MC4R agonism via beta-arrestin; P32245; U2OS MC4R beta-arrestin complementation, luminescence; percent of melanotan II response, DMSO zero; activation, % at 8.9 µM; 360,000 compounds, 0.98% hits;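 active = activation above a per-plate cutoff, the mean activation of sample wells on that plate plus 3 SD, cut at about 8% in these data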
# MC4R antag cAMP: human MC4R antagonism in cAMP assay. P32245. MC4R-expressing cells, MTII-stimulated cAMP, LANCE TR-FRET. inhibition, % at 6.5 µM. 360,000 compounds, 0.48% hits;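 active = inhibition above its plate's cutoff, the mean of tested wells on that plate plus 3 SD, cut at about 29% in these data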;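 also: 0% = Melanotan II alone and 100% = Melanotan II plus saturating MCL0020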
#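 Material: human MC4R-expressing U2OS cells. Probe or stimulus: Melanotan II challenge. Dosing: 6.5 µM single dose. Times: 30-min compound, 1-h challenge, 1-h detection, room temperature. Technique: TR-FRET with Eu-cAMP and labeled anti-cAMP, 671 nm. Replication: singlicate.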
# HTR5A inv ctr: inverse agonist of human HTR5A in OPRM1-OPRD1 counter-screen; HTR5A cell line, luminescence, inverse agonism; P47898; 340,000 compounds, 0.083% hits; inhibition, % at 9.3 µM; in the data active = inhibition mostly above about 23%, no sharp cut-off; inactive = mostly below about 18%;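 also: 0% = cells with DMSO and 100% = no-cell wells with DMSO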
# OPRM1-OPRD1 inv: inverse agonist of human OPRM1-OPRD1 heterodimerization. 340,000 compounds, 0.21% hits. P35372+P41143. inhibition, % at 9.3 µM. AID 504357. cell-based MOR-DOR heterodimer luminescence, inverse agonism; in the data active = inhibition above about 22%, passing the limit was not always enough;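 also: 0% = cells with DMSO and 100% = wells without cells with DMSO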
# MC4R barr ag: human MC4R beta-arrestin agonism confirmation; shares compounds with MC4R barr agon; U2OS MC4R beta-arrestin recruitment, luminescence; scaled DMSO 0%, Melanotan II 100%; activation, % at 8.9 µM; 2,400 compounds, 31% hits; AID 602192;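 active = mean activation across replicates above the hit cutoff set in the earlier primary screen, cut at about 8% in these data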
# MOR-DOR barr ag: activates mu-delta opioid heterodimer, MC4R agonist counter-screen | U2OS PathHunter beta-arrestin, beta-gal luminescence; percent of deltorphin B response, DMSO zero | 2,400 compounds, 5.8% hits | shares compounds with MC4R barr agon | activation, % at 9.2 µM;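 active = mean activation across replicates exceeds the hit threshold derived in the earlier primary screen, cut at about 18% in these data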;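 also: 100% = deltorphin B at 0.9 µM final and 0% = DMSO alone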
# Numbers without * were called inactive; nt = not tested or not shown. This is a sample that favours compounds with a hit; in the whole collection about 2.4% have one here.
SMILES,OPRM1-OPRD1 ag,HTR5A ag,MC4R barr agon,MC4R antag cAMP,HTR5A inv ctr,OPRM1-OPRD1 inv,MC4R barr ag,MOR-DOR barr ag
COc1ccc(CCNC(=O)/C(C#N)=C2\N=C(NC(=O)c3ccco3)c3ccccc32)cc1,nt,nt,14*,4,nt,nt,-1,2
c1cc2c(cc1C1CCCCC1)c1c3n2CCCNC3CCC1 (stereo unspecified),15,9,15*,-12,-41,-86,32*,11
CC(C)(C)[C@H]1C=C(C(=O)O)O[C@@H](OCc2ccc(CO)cc2)C1,-2,-2,1,13,-5,13,nt,nt
O=S(=O)(Nc1cc2nc3ccccc3nc2n1Cc1ccccc1)c1ccc(Cl)cc1,11,-2,15*,-9,-1,-68,10*,10
COc1cccc(-c2cnc3c(NC(C)=O)cc(-c4ccc(S(C)(=O)=O)cc4)cn23)c1,nt,nt,11*,11,nt,nt,14*,2
c1ccc(-c2onc(-c3ccco3)c2-c2ccc3c(c2)OCO3)cc1,2,1,10.0*,12,-3,-11,5,6
Oc1ccc(/C=N/N2CCN(C3c4ccccc4-c4ccccc43)CC2)cc1O,6,9,28*,18,-28,-31,13*,13
O=c1[nH]c(-c2ccc(F)cc2)nc2c1sc(=S)n2-c1ccccc1,-3,6,-3,-2,-14,17,nt,nt
COc1cccc(NC(=O)CS(=O)(=O)Cc2nc(-c3ccc(C)cc3)oc2C)c1,4,8,3,2,-6,-19,nt,nt
CC(C)C[C@H](NC(=O)C1CCN(C(=O)[C@H](Cc2ccccc2)NC(=O)OC(C)(C)C)CC1)C(=O)O,-1,-3,-1,8,11,8,nt,nt
COC(=O)Cc1ccc(NC(=O)c2ccc3c(c2)C(=O)N(Cc2ccco2)C3=O)cc1,2,5,5,11,-7,-7,nt,nt
COc1ccc(-c2cnc3c(NC(C)=O)cc(-c4ccc(S(C)(=O)=O)cc4)cn23)cc1OC,nt,nt,11*,5,nt,nt,9.8*,3
CC(C)(C)c1ccc(OCC(=O)Nc2ccncc2)cc1,1,4,1,20,11,-8,nt,nt
COc1ccc(N2CC(C(=O)Nc3nc4ccc(S(C)(=O)=O)cc4s3)CC2=O)cc1 (stereo unspecified),1,0,1,11,-26,-5,nt,nt
O=C(Nc1ccc(F)c(F)c1)C1CCCN1S(=O)(=O)c1ccc(F)cc1 (stereo unspecified),-1,4,-3,14,-14,7,nt,nt
Cc1cccc(C)c1OCC(=O)Nc1ncn[nH]1,-2,-3,0,1,-4,10,nt,nt
CC(C)[C@H](NC(=O)c1ccccc1F)C(=O)Nc1ccc(F)c(F)c1,1,3,2,5,-10,-6,nt,nt
COc1cc(CN2CCNC(=O)C2CC(=O)O)cc(OC)c1 (stereo unspecified),-2,6,-1,2,-16,9,nt,nt
Cc1sc2nc(SCC(=O)NCc3ccco3)n(C)c(=O)c2c1C,-2,1,0,-2,6,13,nt,nt
COc1cc(CNCCc2ccccc2)cc(Cl)c1OCc1ccccc1,14,7,14*,4,-16,-74,10*,13
Cc1ccc(C(C)C)c(OCCNCCc2ccccc2)c1,14,6,9.9*,-6,-24,-67,8,10
COc1cc(-c2ccc3cc(OC)c(OC)c(OC)c3c2)cc(OC)c1OC,nt,nt,-1,-1,nt,nt,nt,nt
Cc1sc2nc(SCC(=O)NCc3ccco3)n(CCc3ccccc3)c(=O)c2c1C,4,7,48*,4,-1,-23,0,38*
O=S(=O)(Nc1ccc(-n2cccc2)cc1)c1ccc(Cl)cc1Cl,9,5,11*,3,-14,-59,7,6
O=C(Cc1csc(-c2ccccc2)n1)Nc1ccc(C(F)(F)F)cc1,5,7,14*,4,-30,-29,4,11
SMILES,OPRM1-OPRD1 ag,HTR5A ag,MC4R barr agon,MC4R antag cAMP,HTR5A inv ctr,OPRM1-OPRD1 inv,MC4R barr ag,MOR-DOR barr ag
N#Cc1ccccc1OCc1cccc(S(=O)(=O)N2CCOCC2)c1,-2,-3,-3,0,8,9,nt,nt
CCOC(=O)CC/C(=N\NC(N)=O)c1ccc(OC)c(Cl)c1,-3,2,1,-1,-7,17,nt,nt
C=CCn1c(SCC(=O)NCc2ccco2)nc2ccccc2c1=O,nt,nt,0,-3,nt,nt,nt,nt
Cc1ccc(S(=O)(=O)N2CCN(C(=O)CNC(=O)c3ccc(Br)o3)CC2)cc1,0,6,-1,2,-17,2,nt,nt
CCOC(=O)c1c(C)[nH]c(C(=O)OCc2ccc([N+](=O)[O-])cc2)c1C,1,-5,17*,1,-46,-7,4,4
Cc1nc(Nc2ccc3c(c2)OCO3)c2oc3ccccc3c2n1,-2,4,-1,-2,-11,11,nt,nt
CCCn1c(SCC(=O)NCc2ccc(OC)cc2)n[nH]c1=O,-3,-3,1,3,-21,15,nt,nt
COc1ccc(CCNC(=O)CSc2cn(Cc3ccccc3)c3ccccc23)cc1OC,-1,7,13*,-12,-22,8,6,4
Cc1ccc2cc(/C=N/NC(=O)[C@H]3C[C@@H]3c3ccccc3)c(Cl)nc2c1,2,1,24*,7,-6,-10,3,4
Cc1cc(C(=O)Nc2ccc(N3CCOCC3)c3nonc23)ccc1[N+](=O)[O-],-2,0,4,-20,-13,14,nt,nt
O=C(N/C=N/OCc1ccc(Cl)cc1Cl)NOCc1c(Cl)cccc1Cl,1,-5,12*,-11,14,-3,8,3
CC(=O)c1c(C)[nH]c(C(=O)OCC(=O)Nc2ccc([N+](=O)[O-])cc2Cl)c1C,3,0,28*,8,8,-18,2,16
CCc1ccc(NC(=O)c2ccc3c(c2)C(=O)N(Cc2ccco2)C3=O)cc1,1,8,11*,-10,-22,-7,6,3
CCOc1ccc2nc(NC(=S)NCc3ccccc3)sc2c1,2,0,18*,-12,-31,-10,4,2
c1ccc2c(c1)oc1c(Nc3ccc4c(c3)OCO4)ncnc12,15,5,11*,-2,-13,-86,2,8
COc1ccc(C(=O)Nc2cccc(-c3cc4ccccc4oc3=O)c2)cc1[N+](=O)[O-],-1,4,13*,-1,-11,7,0,3
NNc1ccc(S(=O)(=O)N2CCCCC2)cn1,0,-5,12*,2,26,1,-3,1
